Compounds with a hit are over-represented: about 1.2% of the library has one in this group of screens.
CAL PDZ FP-1 = inhibitors of human CAL PDZ peptide binding. AID 504414. inhibition, % at 20 µM. actives 0.02% (n = 330,000). purified CAL PDZ, TMR-peptide fluorescence polarization, 1 h;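 active = highest replicate inhibition of at least 40%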;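 note: plate controls were DMSO neutral control wells for no effect and unlabeled competitor peptide control wells for full effect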
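Assay system – tagged CAL PDZ protein CerCALP, purified · Timing – 1 h at RT · Compound – single point, 20 µM · Measured by – fluorescence polarization from S- and P-plane intensities, G-factor corrected · Evaluation – inhibition from polarization loss · Probe or stimulus – TMR reporter peptide T*-PRC34 · Buffer or medium – pH 7.4 phosphate-saline buffer, reducing agent, detergent, IgG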
CAL PDZ FP-2 = blocks peptide binding to the human CAL PDZ domain | Q9HD26 | purified CAL PDZ, TMR-peptide fluorescence polarization, 1 h | inhibition, % at 24.9 µM | actives 0.92% (n = 300,000);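 active = mean inhibition of at least 30% with at least half of replicates also reaching 30%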;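 note: 0% = DMSO neutral control and 100% = excess unlabeled competitor peptide PRC23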
CaV13 FRET inh = Disruptors of the CACNA1D IQ motif to Ca2+-dependent inactivation inhibitor domain association, primary screening, Förster resonance energy transfer in intact living …; inhibition, % at 12.3 µM; actives 0.098% (n = 340,000); HEK cells, CFP/YFP FRET ICDI-IQ, plate reader, 10 min; percent FRET-ratio fall versus neutral wells; AID 743397;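 active = mean replicate inhibition of at least 30% and at least 1% of replicates passing that level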;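 note: 0% = median of the neutral control wells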
ARNT TACC3 PPI = ARNT/TACC3 interaction disruption. AlphaScreen His-ARNT PAS-B/GST-TACC3 binding, luminescence; TACC3 fragment carries E629A point mutation. inhibition, % at 9.99 µM. actives 0.66% (n = 390,000);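 active = mean inhibition of replicates at least 50% and at least half of replicates each reaching 50%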;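 note: 0% = complete ARNT plus TACC3 wells and 100% = ARNT alone without TACC3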
* marks the source's active call; other numbers are inactive results; ! = not active in a repeat.

For O=C(CCCn1c(=O)[nH]c2cc(Cl)ccc2c1=O)NC1CCCCCCC1 the results were CAL PDZ FP-1 -0.4, CAL PDZ FP-2 53.1*, CaV13 FRET inh -5.0 and ARNT TACC3 PPI -4.7.
`COc1ccccc1/C=N/NC(=O)c1cccc(NC(=O)c2ccccc2C)c1` gave CAL PDZ FP-1 -2.3 and CaV13 FRET inh -2.9.
CC1=C(c2ccccc2)CCC1=O was read as CAL PDZ FP-1 1.4, CAL PDZ FP-2 -2.3, CaV13 FRET inh -11.4 and ARNT TACC3 PPI -2.7.
`CN(C)CCCNC(=O)C[C@H]1CC[C@@H]2[C@@H](COc3ccc(NC(=O)C4CCC4)cc3C(=O)N2C)O1` gave ARNT TACC3 PPI -9.5.
For CC/C(C)=N\Nc1nc(-c2cc3cc(OC)ccc3oc2=O)cs1 the results were CAL PDZ FP-1 -0.9, CAL PDZ FP-2 -2.1, CaV13 FRET inh active and ARNT TACC3 PPI -2.9.
Screening O=C(Nc1ccccc1)N1CCN(Cc2ccc(Cl)cc2)CC1 returned CAL PDZ FP-1 -1.5, CAL PDZ FP-2 -2.0 and CaV13 FRET inh -5.3.
Screening Nc1ccc(Oc2ccc([N+](=O)[O-])cc2[N+](=O)[O-])cc1 returned CAL PDZ FP-1 1.0, CAL PDZ FP-2 0.7, CaV13 FRET inh -9.0 and ARNT TACC3 PPI 14.8.
`O=C(COc1ccccc1)NCc1n[nH]c(=S)n1-c1ccccc1` gave CAL PDZ FP-1 -1.1, CAL PDZ FP-2 -4.1, CaV13 FRET inh -0.6 and ARNT TACC3 PPI 3.6.
Screening COc1ccc(C(=O)Nc2cc(OC)c(Cl)cc2OC)cc1 returned CAL PDZ FP-1 -0.6, CAL PDZ FP-2 37.2*, CaV13 FRET inh -2.3 and ARNT TACC3 PPI -4.8.
`Cc1ccc(-n2nnnc2CNC(=O)C(=O)c2c[nH]c3ccccc23)cc1C` gave CaV13 FRET inh 49.0*.
For COc1ccc(OCC(=O)NNC(=O)c2ccccn2)cc1 the results were CAL PDZ FP-1 -0.4 and ARNT TACC3 PPI 66.6*.
For O=C(O)CSc1cc(NS(=O)(=O)c2ccc(Cl)cc2)c2ccccc2c1O the results were CAL PDZ FP-1 35.7, CAL PDZ FP-2 6.6, CaV13 FRET inh -17.9 and ARNT TACC3 PPI 48.0*.
Screening COC(=O)c1ccc(C2C(C#N)=C(N)Oc3cc(O)ccc32)cc1 (stereo not drawn) returned CAL PDZ FP-1 0.0, CaV13 FRET inh -11.1 and ARNT TACC3 PPI -0.2.
For COCC#Cc1cnc2c(c1)C(=O)N([C@H](C)CO)C[C@@H](C)[C@H](CN(C)C(=O)c1cccc(F)c1)O2 the results were ARNT TACC3 PPI -3.9.
COc1ccc(C2C(C#N)=C(N)Oc3cc(O)ccc32)cc1Cl (stereo not drawn) was read as CAL PDZ FP-2 -53.2, CaV13 FRET inh active and ARNT TACC3 PPI 5.6.
For CCNC(=O)Nc1ccc2c(c1)C(=O)N(C)[C@H]1CC[C@H](CC(=O)N[C@H](C)c3ccccc3)O[C@H]1CO2 the results were ARNT TACC3 PPI 2.9.
`COc1cc(OC)cc(C(=O)OCC(=O)Nc2nnc(-c3ccccc3)o2)c1` gave CAL PDZ FP-1 -0.3, CaV13 FRET inh -6.3 and ARNT TACC3 PPI 5.1.
Screening COc1ccc(C2CC(=O)c3c(C)nc(N4CCN(c5ccccc5)CC4)nc3C2)cc1 (stereo not drawn) returned CAL PDZ FP-1 -0.8, CAL PDZ FP-2 37.8*, CaV13 FRET inh -4.7 and ARNT TACC3 PPI -12.1.
Screening N#Cc1cccc(-c2ccc3c(c2)[C@H]2[C@H](CCN2Cc2cncnc2)[C@@H](CO)N3)c1 returned ARNT TACC3 PPI 0.3.
N#CC1C(=O)NC(=O)CC12CCCCC2 (stereo not drawn) was read as CAL PDZ FP-1 -3.1, CAL PDZ FP-2 80.1*, CaV13 FRET inh -5.4 and ARNT TACC3 PPI -2.8.
For CCCN1[C@H](C(=O)N[C@@H](C)c2ccccc2)[C@@H](CO)[C@@H]2Cn3c(ccc(-c4ccc(F)cc4)c3=O)[C@@H]21 the results were ARNT TACC3 PPI 25.0.
`Nc1nnc(SCC(=O)Nc2cc(S(=O)(=O)N3CCOCC3)ccc2N2CCCC2)s1` gave CAL PDZ FP-1 -2.5, CAL PDZ FP-2 67.5*, CaV13 FRET inh -2.7 and ARNT TACC3 PPI 4.3.
For CCCCCCSc1cc(-c2nc3cc(C)ccn3c2NCCCC)ccc1OC the results were CAL PDZ FP-1 0.8, CAL PDZ FP-2 1.9, CaV13 FRET inh 78.1*! and ARNT TACC3 PPI 0.2.
For Cc1c(C(=O)Oc2cccc3cccnc23)oc2ccccc12 the results were CAL PDZ FP-1 -0.3, CAL PDZ FP-2 39.4*, CaV13 FRET inh -6.2 and ARNT TACC3 PPI 21.7.
Oc1cc(NCc2cccnc2)ccc1-c1nc2ccccc2o1 was read as CAL PDZ FP-1 -1.6, CAL PDZ FP-2 -6.4, CaV13 FRET inh -3.2 and ARNT TACC3 PPI -2.1.
`O=C(/C=C/c1ccccc1)NC(=S)NNC(=O)c1cccnc1` gave CAL PDZ FP-1 0.2, CAL PDZ FP-2 -4.0, CaV13 FRET inh -3.4 and ARNT TACC3 PPI 28.9.
`O=C1C=CC(=O)c2c(O)c(CO)c(CO)c(O)c21` gave CAL PDZ FP-1 2.6, CAL PDZ FP-2 7.2, CaV13 FRET inh -15.5 and ARNT TACC3 PPI 11.9*.
Screening Fc1c(F)c(F)c(/C=N/NC(=S)Nc2cccnc2)c(F)c1F returned CAL PDZ FP-1 -0.7, CAL PDZ FP-2 2.4, CaV13 FRET inh -5.0 and ARNT TACC3 PPI 0.1.
For Cc1cccc(S(=O)(=O)N2[C@@H]3c4cccc(=O)n4C[C@H]2[C@H](CO)[C@H]3C(=O)NC2CCC2)c1 the results were ARNT TACC3 PPI -0.9.
`CCCNC(=O)N(C)C[C@H]1Oc2ncc(C#CC3(O)CCCC3)cc2C(=O)N([C@H](C)CO)C[C@@H]1C` gave ARNT TACC3 PPI -9.6.
Cn1cnc(S(=O)(=O)N[C@H]2C=C[C@H](CC(=O)Nc3ccccc3)O[C@H]2CO)c1 was read as ARNT TACC3 PPI 6.8.
For COc1cc2c(C#N)c(N3CCN(C)CC3)nc(N)c2c(N)n1 the results were CAL PDZ FP-1 1.8, CAL PDZ FP-2 10.0, CaV13 FRET inh -4.4 and ARNT TACC3 PPI -11.2.
Screening CCOC(=O)CC1C(=O)NCCN1C(=O)c1ccc(C)cc1 (stereo not drawn) returned CAL PDZ FP-1 -0.4, CAL PDZ FP-2 -0.9, CaV13 FRET inh -20.5 and ARNT TACC3 PPI 1.0.
Oc1c(CN2CCc3ccccc3C2)cc(Cl)c2cccnc12 was read as CAL PDZ FP-1 0.4 and ARNT TACC3 PPI 58.2*.
C[C@@H]1CN([C@H](C)CO)C(=O)Cc2cc(NC(=O)C3CCCCC3)ccc2O[C@@H]1CN(C)S(=O)(=O)c1ccccc1 was read as ARNT TACC3 PPI -2.4.
CCC(=O)N1C[C@H]2[C@@H](c3ccccc31)[C@@H](CO)N2C(=O)Nc1ccccc1F was read as ARNT TACC3 PPI -0.2.
`Cc1ccc(-n2ncc3c2CCCC3NC(=O)CCc2c(C)noc2C)cc1C` (stereo not drawn) gave CAL PDZ FP-1 -0.8, CAL PDZ FP-2 33.0*, CaV13 FRET inh -3.3 and ARNT TACC3 PPI 5.2.
